Active and inactive are the calls of the source. The rule behind the calls is not given here.
Assays:
Rattus norvegicus [1] = species on record: Rattus norvegicus; experiment: Antiinflammatory activity against CB2 receptor antagonist SR-144528-pretreated rat CFA-induced chronic inflammatory thermal hyperalgesia model assessed as effect on paw withdrawal latency; assay type: functional, organism-based
Summary of the method: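 Rats given 150 µL of 50% CFA in PBS into right hind plantar paw; thermal hyperalgesia tested 48 h later. Compound in 5% DMSO/95% PEG; PWL read 30 min post dose in ipsilateral and contralateral paws, 3 trials ~5 min apart, mean of two shortest latencies. n = 6 per dose; compared against vehicle. Antagonist pretreatment group included.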

Rattus norvegicus [2] = species on record: Rattus norvegicus; experiment: Antiinflammatory activity against CB1 receptor antagonist SR-141716A-pretreated rat CFA-induced chronic inflammatory thermal hyperalgesia model assessed as effect on paw withdrawal latency; assay type: functional, organism-based
Summary of the method: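 Rats received 150 µL of 50% CFA in PBS into the right hind plantar paw. Thermal hyperalgesia was tested 48 h later after antagonist pretreatment, dosing in 5% DMSO/95% PEG vehicle, n = 6 per dose. Paw withdrawal latency was measured 30 min post-dose in the ipsilateral and contralateral paws, with 3 trials about 5 min apart. The value is the mean of the two shortest latencies, compared with vehicle.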

| Activity (Rattus norvegicus [2]) | SMILES | Activity (Rattus norvegicus [1]) |
| --- | --- | --- |
|  | Cc1ccc(Cn2nc(C(=O)NC3C(C)(C)C4CC[C@@]3(C)C4)cc2-c2ccc(Cl)c(C)c2)cc1 (some centres not stated) | inactive |
| Active | Cc1c(C(=O)NN2CCCCC2)nn(-c2ccc(Cl)cc2Cl)c1-c1ccc(Cl)cc1 |  |

From ChEMBL document CHEMBL1144013, “Indol-3-yl-tetramethylcyclopropyl ketones: effects of indole ring substitution on CB2 cannabinoid receptor activity” (J Med Chem, 2008)
